# Assay results reported in the EternaBench riboswitch data.
# Tested on: MS2 coat protein
# Experiment: apparent Kd, MS2 coat protein; higher = weaker binding; RNA-MaP array; FMN 200 µM where present
# In short: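 On Illumina sequencing-chip clusters, designs were transcribed by stalled E. coli RNA polymerase and titrated with SNAP-549-labelled MS2 coat protein (0.7 or 1.5 nM, doubling to 3 µM), without and then with constant ligand, in 100 mM Tris-HCl pH 7.5, 80 mM KCl, 4 mM MgCl2, BSA, DTT, yeast tRNA and Tween-20. Apparent Kd is the median of filtered per-cluster curve fits to green signal normalised to red-channel RNA signal and control-cluster median Fmax.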
# [1] = designed as: ON switch for flavin mononucleotide, no ligand
# [2] = ligand present: flavin mononucleotide, designed as: ON switch for flavin mononucleotide
# [3] = designed as: OFF switch for flavin mononucleotide, no ligand
# [4] = ligand present: flavin mononucleotide, designed as: OFF switch for flavin mononucleotide
Sequence,apparent Kd [1] [nM],apparent Kd [2] [nM],apparent Kd [3] [nM],apparent Kd [4] [nM]
AAAAAACAUGAGGAUCACCCAUGUAAAAAAAUGGGAGGAUAUCUGAAUUAAUUAAAUUAAGGAGAAGGCCUAAAAA,239,31.9,–,–
AAAAAACAUGAGGAUCACCCAUGUAAGGAUAUGACUUAAAUAAAGAAAGAAGAAAUAGUCAGAAGGUACAAAUA,–,–,45.3,51.1
AAAAAACAUGAGGAUCACCCAUGUCAAAAGACAUGAGGAUAUGUACAGACUUCGGUCUGUACAGAAGGCAUGUCUU,25.7,18.4,–,–
AAAAAAUAAGGAUAUACAUUUCGGGAAAUUUUUACAAAAAAACAUGAGGAUCACCCAUGUAGAAGGUAUAAAAA,–,–,23.2,20.1
AAAAAGAUAGGAUAUACAUGAAAAAAAAAAAAAAAAAAAAGACAUGAGGAUCACCCAUGUAGAAGGGUCAAAAA,–,–,133,124
AAAAAGCGAGGAUAUACAAAAGAGCGAAAGCUCAAAAGGAAACAUGAGGAUCACCCAUGUAGAAGGCGCAAGAA,–,–,21.7,20.3
AAAAAGCGAGGAUAUACAUGAGGAUCACCCAUGUAAAAAACAUGGGAUGAAACAUCAUGUAGAAGGCGCAAAAA,–,–,22.6,26
AAAAAGGCAGGAUAUACAAAAAAAAAAAAAAAAAAGGAGGGACAUGAGGAUCACCCAUGUAGAAGGGCCAAAAA,–,–,66.5,134
AAAAAGGCAGGAUAUACAAAAAAGAGAAGAGAGGAGGAGGGACAUGAGGAUCACCCAUGUAGAAGGGCCAAAAA,–,–,31.5,37.4
AAAAAGGCAGGAUAUACAUGAGGAUCACCCAUGUAAAGAAAAGAAAGAUCCAAAGAAAGUAGAAGGGCCAAAAA,–,–,74.8,286
AAAAAGUCAGGAUAUAGAAAAGGUCACGAAAGUGACAAAGGCUAGAAGGGACAUGAGGAUCACCCAUGUAAAAA,–,–,31.9,31.1
AAAAAGUCAGGAUAUCCAAAAAAAAAAAAAAAAAAAAAAAAGGAGAAGGGACAUGAGGAUCACCCAUGUAAAAA,–,–,77.9,85.3
AAAAAGUCAGGAUAUUCGGAUAGGAAAACGAAAACCUAUCCGAAGAAGGGACAUGAGGAUCACCCAUGUAAAAA,–,–,27.4,46.5
AAAAAGUGAGGAUAUACAUGAGGAUCACCCAUGUGAAAUCGGAAAAAAAACGAAAAAAGUAGAAGGCACAAAAA,–,–,25.3,24.5
AAAACAUGAGGAUCACCCAUGUAAAGAUCGGUUAAUAGAAGUGAGGAUAUGCUUAAUAUAAGGUAGCAGAAGGCACUGGGUACA,23.3,25.7,–,–
AAAACGGCACGUCCCGUGCCAACUACAGAAGGCCAACAUGAGGAUCACCCAUGUACAAACUAGAUGGAGGAUAUGUAGGUUCUA,6.19,4.24,–,–
AAAACUCACGUAGGAUAUCAUUCCUUAAGGUAGUGAGAAGGACGUGACUACAUGUCCUUGAACAUGAGGAUCACCCAUGUAGGC,–,–,49.5,55.4
AAAAGACAUGAGGAUCACCCAUGUAAAAACGUGGGAGGAUAUGUAUGGAAACCAGACUGUACAGAAGGCCUUUGUC,138,164,–,–
AAAAGACAUGAGGAUCACCCAUGUGAAAACGUGCAAGGAUAUGUGUGGAAACCGUACUAUACAGAAGGUGUGUGUC,32,41.8,–,–

Sequence,apparent Kd [1] [nM],apparent Kd [2] [nM],apparent Kd [3] [nM],apparent Kd [4] [nM]
AAAAGAUAAGCAGGAUAUCGAACAACUCAUGGGCUAUGCCAUCCGCACAUGAGGAUCACCCAUGUCGAGAAGGGCUAAGAGUAG,–,–,9.82,25.8
AAAAGCAGAGGAUAUACAUAAUUAUGACGAAAGUCAUAAAAACAUGAGGAUCACCCAUGUAGAAGGCUGCAAAA,–,–,24.4,34.1
AAAAGCUCAGGAUAUACGGUCUGUUGUUGAGAAAUAAAAAAACAUGAGGAUCACCCAUGUAGAAGGGAGCGAAA,–,–,79.5,160
AAAAGGAUCUAACACGACGGGUCACCAGAAGGGACAUUGGCACAUGAGGAUCACCCAUGUCUAGGUCAGGAUAUGGGAUCAAGA,72.3,10.4,–,–
AAACCACAUGAGGAUCACCCAUGUGAGGAUAUGAUACUAUGUACUUCGGUACAUAGUAUCAGAAGGCAUGUGGA,–,–,180,130
AAACCUAUAGGAUAUACAUGAGGAUCACCCAUGUUGCGAUUUUUUAGGUAACAGAUCCGUAGAAGGGUAGGGCA,–,–,29.7,46.9
AAACUACUAGGAUAUACAACGGUGUCCUAACUACUAAGAAAACAUGAGGAUCACCCAUGUAGAAGGAGUAGUGA,–,–,34.5,62.3
AAAGAAAAACUAGAGGAUAUCCGAGUGGUAACAUGAGGAUCACCCAUGUGAUGAAAGGAACAUGAGGAGAAGGCUAGAAGAAAAA,21.7,8.11,–,–
AAAGAAAGGUCAGGAUAUCCGUUAGUCGCGCAAGGAGAAGGGACCUCAUGGGUGCUGACACAUGAGGAUCACCCAUGUAAAAUA,–,–,65.5,23.1
AAAGACAGACAUGAGGAUCACCCAUGUUACGAAGAUAAUGGGAGAAGGGCGAUUGCAAAGCAAUCGCAGGAUAUUCAUAUUGUC,39.6,10.8,–,–
AAAGUAAACGAAGGAUAUGGUUACAUGAGGAUCACCCAUGUAAUGGUUGUGAUAUUGAUUAAGUUCCAGAAGGUCGUAUACAUA,–,–,199,371
AAAGUUCGAGGAUAUCUACUUAGCUACAUGAGGAUCACCCAUGUUAUCCUCCCGCUGGGAAGAGAAGGCGGUUAAA,–,–,36.5,210
AAAGUUGGUAGGCCCUUGGAACAUGAGGAUCACCCAUGUAAGGAGGAUAUGCCCGGUACCCGCUGGCAGAAGGCCUUAUAAGAA,–,–,20.5,143
AAAGUUUAAGCAGGAUAUCGACCAUUCCUUGAUGCUUCAUUGGUGCACAUGAGGAUCACCCAUGUCGAGAAGGGCUAUGAAGCU,–,–,15.6,47.4
AAAUAAAGCAGUGUAUUAAGAUCACAUGAGGAUCACCCAUGUAGAAGGCUCGAGCAAAAUGCUCGAGAGGAUAUACAACACUGC,–,–,10.2,195
AAAUAAAUGACUAAGGAUAUAUCAGAGAAAACAUGAGGAUCACCCAUGUAAUAAUAAAAAGGGUGAUAGAAGGUAGUCAACAAACA,222,44.5,–,–
AAAUACGGUCAAGGAUAUGUAUAAAAGAUAAGAAAACAUGAGGAUCACCCAUGUAUAUGGUGGGAACAGAAGGUGAAUAAGUAA,–,–,182,142
AAAUAGCUAGAGGAUAUCGGAUAGGAUUUACUACGAGAAGGUUAGACAUGAGGAUCACCCAUGUUCUGUUGGGA,–,–,41.5,39.2
AAAUAGUCAGGAUAUACAUGAGGAUCACCCAUGUAAACUUUUAGUUUAAUUUGAAUGUGUAGAAGGGACAUUAA,–,–,28.1,33

Sequence,apparent Kd [1] [nM],apparent Kd [2] [nM],apparent Kd [3] [nM],apparent Kd [4] [nM]
AAAUCCGCUGAGGAUAUUAUGAGUGAGAGCUCAUGAGAAGGCGGUACAUGAGGAUCACCCAUGUCUAUGGGCAA,–,–,419,292
AAAUCUGCUGAGGAUAUGAUGACUGAGAGGUCAUCAGAAGGCGGUACAUGAGGAUCACCCAUGUCUAUGGGCAA,–,–,310,659
AAAUGCAUAAAGGACACAUGAGGAUCACCCAUGUUUCUGUUCAAGGAUAUGAGGUGAAUGAUCCGUCAGAAGGUGAACUUGCUU,180,400,–,–
AAAUGCCUGUCGAUGCUCGACAUGAGGAUCACCCAUGUAUAGCAGGAUAUGCAGAACUGACUCGUGCAGAAGGGCUAUACCUAC,–,–,17.8,37.4
AAAUGCUGAGGAUAUACAUGAGGAUCACCCAUGUACUAAACUCGCAAGGGCAUCCGGUGUAGAAGGCAGCCUCA,–,–,17.3,39.7
AAAUUUAACGAAGGAUAUGCUGACAUGAGGAUCACCCAUGUGUGCUUUGUGUUGCUGAAACGGGAGCAGAAGGUCGUAUACAUA,–,–,82.5,82.5
AACAAGUCAGGAUAUCAUACUAAUCACUUGCUUUAAAUGUAUGAGAAGGGACAUGAGGAUCACCCAUGUAAAGA,–,–,32.5,35.9
AACAGCACAGGAUAUACAUGAGGAUCACCCAUGUGAGAAUUAAGUAGAUUGCCACAGAGUAGAAGGGUGCUGGA,–,–,53.7,104
AACAGGACAGGAUAUACAUGAGGAUCACCCAUGUAGGAAUUAAGCAGCGUACCACACAGUAGAAGGGUCAUGGA,–,–,35.5,34.6
AACAGUACAGGAUAUACAUGAGGAUCACCCAUGUGAAGAAUAAGUGGAGUACCACAAAGUAGAAGGGUACUGGA,–,–,26.7,132
AACAGUACAGGAUAUACAUGAGGAUCACCCAUGUGAGAAUUAAGUGGAAAACCACAAAGUAGAAGGGUACUGGA,–,–,29.8,269
AACAUGAGGAUCACCCAUGUCCCACCAGAAGGCUGGCGGUCAUGGGAAAGGCCACGACAAAUAACAGAGGAUAUGGUGAAUGCA,168,33.2,–,–
AACCGGGAGAAGCAGGAUAUUGCCUCUUCAACAUGAGGAUCACCCAUGUAAGUAAAUUGACGAUACAAGAAGGGCUGCUCCUUAC,118,38.1,–,–
AACCUACAUGAGGAUCACCCAUGUAUCUGAGGCACAGGAUAUCGACAGGCAAGACACCUGCGAGAAGGGUGACCUC,94,39.9,–,–
AACGACUGAGGAUAUACAUGAGGAUCACCCAUGUAUUGAAAUACGUGCUUGGUCAACUGUAGAAGGCAGAAUAA,–,–,15.7,40.6
AACGAGCAAGAUUAUUAUGAAUAAACAUGAGGAUCACCCAUGUAGGAUAUGCAGUGGAAUACACUGCAGAAGGACAAAAGCUCG,–,–,6.49,12.9
AACGCCAGUGAGAAGGCAUGUUCACAUGAGGAUCACCCAUGUAUACUCAUGAGGAUAUCAAAUGCGGACCAAAAUAAAAUAAGA,464,26.6,–,–
AACGCGUCAGGAUAUGCCAUAAAUUACCUAGUACGACCAUAGCAGAAGGGACAUGAGGAUCACCCAUGUAAAUA,–,–,40.5,28.3
